# Screening data as filed in PubChem.
# In the library only some 4.7% were active in any assay of this set; here they are far more common.
# Mdm2-MdmX inh = inhibitors of human Mdm2/MdmX interaction; actives 3% (n = 330,000); O15151+Q00987; inhibition, % at 8 µM; AID 485346; SaOS-2 split-luciferase Mdm2/MdmX complementation, luminescence;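 active = inhibition of at least 50% at 8 µM in the primary screen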
# Target sequence (O15151 whole entry, looked up): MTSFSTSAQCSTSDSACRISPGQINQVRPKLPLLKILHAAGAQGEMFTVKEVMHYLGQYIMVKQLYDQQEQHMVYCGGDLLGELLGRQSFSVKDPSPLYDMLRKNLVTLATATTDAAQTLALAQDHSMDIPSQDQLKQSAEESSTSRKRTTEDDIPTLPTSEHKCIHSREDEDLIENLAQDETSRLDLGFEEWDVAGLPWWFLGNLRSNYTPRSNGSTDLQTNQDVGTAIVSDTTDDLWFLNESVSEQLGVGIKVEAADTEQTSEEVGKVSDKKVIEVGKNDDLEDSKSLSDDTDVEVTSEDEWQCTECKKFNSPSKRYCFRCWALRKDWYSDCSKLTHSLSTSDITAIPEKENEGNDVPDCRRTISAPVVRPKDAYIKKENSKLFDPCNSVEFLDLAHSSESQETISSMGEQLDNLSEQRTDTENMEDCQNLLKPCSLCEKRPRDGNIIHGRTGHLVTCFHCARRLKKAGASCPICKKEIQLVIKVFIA
# Target sequence (Q00987 whole entry, looked up): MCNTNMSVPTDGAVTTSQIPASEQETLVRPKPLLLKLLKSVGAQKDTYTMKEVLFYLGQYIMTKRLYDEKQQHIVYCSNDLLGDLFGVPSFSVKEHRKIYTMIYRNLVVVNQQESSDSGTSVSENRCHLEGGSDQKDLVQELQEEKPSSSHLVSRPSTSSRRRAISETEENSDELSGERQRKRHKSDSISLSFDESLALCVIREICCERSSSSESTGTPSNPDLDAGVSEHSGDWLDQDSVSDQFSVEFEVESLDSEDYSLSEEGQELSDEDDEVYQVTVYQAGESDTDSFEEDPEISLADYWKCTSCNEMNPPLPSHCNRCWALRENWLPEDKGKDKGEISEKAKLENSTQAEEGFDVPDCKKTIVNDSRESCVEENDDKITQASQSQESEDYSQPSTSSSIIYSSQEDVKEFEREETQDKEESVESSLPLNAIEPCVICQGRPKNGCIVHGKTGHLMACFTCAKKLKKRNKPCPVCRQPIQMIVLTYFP
# Jurkat NFkB inh = lowers PMA/ionomycin-induced NF-kB signal in Jurkat cells. PMA/ionomycin-induced NF-kB luciferase reporter, luminescence. inhibition, % at 4 µM. actives 0.53% (n = 330,000); in the data active = inhibition above about 50%
# aSyn UTR inh = 5' untranslated region of α-synuclein, MLPCN primary screen | alpha-synuclein 5'UTR reporter, inhibitor activity | actives 0.82% (n = 300,000) | inhibition, % (tested at 7.5 µM); in the data active = inhibition above about 60%;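 also: H4 neuroglioblastoma cells stably carrying SNCA 5'UTR luciferase fusion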
# 697 NFkB inh = inhibitors of the PMA/ionomycin-induced NF-kB reporter in 697 B cells; 697 B-cell NF-kB luciferase reporter, 16 h; inhibition, % at 4 µM; actives 0.33% (n = 330,000); AID 435022; in the data active = inhibition above about 35%
# IMP-1 inhibitor = blocks Pseudomonas aeruginosa IMP-1 metallo-beta-lactamase | purified IMP-1, nitrocefin hydrolysis, epi-absorbance fluorescence | inhibition, % at 5.6 µM | actives 0.45% (n = 290,000);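 active = inhibition above the mean plus 3 SD of all compounds in the same screening run, cut at about 4.5% in these data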
#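 system = purified recombinant IMP-1 beta-lactamase | amount = 0.2 nM IMP-1, as dispensed | medium = HEPES buffer pH 7.1 with ZnSO4 and Brij 35 | times = 25 °C, 15 min preincubation, 25 min reaction | detection = plate fluorescence quenching by hydrolysis product, ex 480/em 530 nm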
# VIM-2 inh = inhibitors of Pseudomonas aeruginosa VIM-2 metallo-beta-lactamase; purified VIM-2, nitrocefin hydrolysis, epi-absorbance fluorescence; inhibition, % at 5.6 µM; actives 0.89% (n = 290,000);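 active = inhibition above the mean of all tested compounds plus 3 SD, cutoff set per screening run, cut at about 7.5% in these data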;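 also: red hydrolysis product quenches plate fluorescence so inhibitors raise well fluorescence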
# Mdm2 MdmX conf = human Mdm2/MdmX binding inhibition, confirmed | shares compounds with Mdm2-MdmX inh | luminescent assay | actives 55% (n = 10,000) | inhibition, % at 8 µM; in the data active = inhibition above about 40%
# Full FLuc ctr = full-length luciferase inhibition in Mdm2/MdmX counter-screen; shares compounds with Mdm2-MdmX inh; SaOS-2 full-length luciferase counterscreen, luminescence; inhibition, % at 8 µM; actives 77% (n = 6,200);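 active = mean inhibition at 8 µM reaching about 37%, which flags the compound as non-specific, limit read from the data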;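 also: p53-null SaOS-2 cells with luciferase driven by a doxycycline-inducible promoter; compound on cells about two nights before reading with doxycycline added after day one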
# A number is an active result; 0 = inactive; - = not tested or not shown.
SMILES,Mdm2-MdmX inh,Jurkat NFkB inh,aSyn UTR inh,697 NFkB inh,IMP-1 inhibitor,VIM-2 inh,Mdm2 MdmX conf,Full FLuc ctr
Cc1ccsc1/C=N/NC(=O)CC(=O)NCC(C)C,0,0,0,0,0,0,-,-
O=S(=O)(c1ccc(-c2ccon2)s1)N1CCN(c2ccncc2)CC1,0,0,0,0,0,0,-,-
Cc1ccccc1OCC(=O)NC(=S)Nc1ccccc1N1CCN(S(C)(=O)=O)CC1,0,0,0,0,0,0,-,-
O=C(Nc1ccc(Cl)c([N+](=O)[O-])c1)Nc1nc2ccccc2s1,85,0,0,0,0,0,0,85
Brc1cc(Br)c2ncnc(N3CCCCC3)c2c1,89,0,0,0,0,0,64,0
COc1cc(CNCCO)cc(Cl)c1OCc1ccc(Cl)cc1Cl,51.4,0,0,0,0,0,48.9,85.2
S=C(Nc1ccc(Nc2ccccc2)cc1)Nc1ccccn1,0,0,0,0,0,0,-,-
CC(C)CC(=O)c1c(O)c(C=O)c(O)c2c1O[C@@]1(C)[C@@H](C2)C[C@H]2C[C@@H]1C2(C)C,59,0,-,0,-,-,0,-
CCc1ccc(NC(=O)c2cnn(-c3ccccc3)c2C2CCNCC2)cc1,0,0,0,0,0,0,-,-
CCc1nnc(NC(=O)CSc2nnc3c(C)cc4c(C)ccc(C)c4n23)s1,60,0,0,0,0,0,65,58
O=C(OCC(=O)N1CCCC1)c1cc(Cl)ccc1[N+](=O)[O-],0,0,0,0,0,0,-,-
O=c1[nH]c(=O)n(Cc2ccco2)c2c1C(C(F)(F)F)(C(F)(F)F)N=C(CCC1CCCCC1)N2,62,0,0,0,0,0,88,40
CC(NCc1ccc(OCc2ccc(Cl)cc2)cc1)C(O)c1ccccc1 (configuration not stated),100.4,0,0,0,0,0,60.1,51.7
OCCNc1nc(Nc2ccc(Br)cc2)nc2ccccc12,70,0,0,0,0,0,55,67
COc1cc(Br)cc(/C=N/NC(=O)Cc2ccc(C(F)(F)F)cc2[N+](=O)[O-])c1O,52.3,0,67.5,0,0,0,70.2,0
COc1ccc(C(=O)NNC2=C(C(=O)C(F)(F)F)CCC2)cc1,68,0,0,0,0,0,0,97
CC1CCCC(C)N1CCCNC(=O)c1cc2c(s1)-c1ccccc1OC2 (configuration not stated),61,0,70,0,0,0,0,-
Clc1ccc(Cn2ncc3c(N4CCCCC4)ncnc32)c(Cl)c1,0,0,0,0,0,0,-,-
O=C(O)c1cn(Cc2ccccc2)c2ccc(Cl)cc2c1=O,0,0,0,0,-,-,-,-
N/C(=N\OC(=O)C12CC3CC(CC(C3)C1)C2)c1cccnc1,71,0,0,0,0,0,0,-
Cc1c(CN2CCC(CO)(CCOc3ccccc3)CC2)[nH]c2c(Cl)cccc12,86.8,0,0,0,0,0,53.8,64.1
C=CCn1c(C)cc(C(=O)CN2NS(=O)(=O)c3ccccc3C2=O)c1C,64,0,0,0,0,0,0,-
COc1cc(C#N)ccc1OCC(=O)NCCC1=CCCCC1,0,0,-,0,-,-,-,-
O=C1C(=O)N(Cc2cccnc2)C(c2cccc([N+](=O)[O-])c2)/C1=C(/O)c1ccc2c(c1)OCO2 (configuration not stated),0,0,0,0,0,0,-,-
Cc1ccc(C)c(NC(=S)NC(NC(=O)OCc2ccccc2)C(Cl)(Cl)Cl)c1 (configuration not stated),0,0,0,0,0,0,-,-
SMILES,Mdm2-MdmX inh,Jurkat NFkB inh,aSyn UTR inh,697 NFkB inh,IMP-1 inhibitor,VIM-2 inh,Mdm2 MdmX conf,Full FLuc ctr
CC12CNCC(C)(CN(C(c3ccccc3)c3ccccc3)C1)C2,96,0,0,0,0,0,47,63
CC(C)CCC(C(=O)NC(C)c1ccccc1)C(=O)NC(C)c1ccccc1 (configuration not stated),0,0,0,0,0,0,-,-
N#Cc1ccccc1OCC(=O)OCC(=O)Nc1ccc2c(c1)OCO2,0,0,-,0,-,-,-,-
COc1ccc(OC)c(-n2nnnc2SCC(=O)Nc2ccc3c(c2)OCCO3)c1,82,0,0,0,0,0,0,-
Cc1cc(C)c(S(=O)(=O)N2CCCOC2CNC(=O)C(=O)NCCc2c[nH]c3ccccc23)c(C)c1 (configuration not stated),0,0,0,0,0,0,-,-
CCCCNC(=O)C(c1ccc(OCC(=O)OC)c(C(=O)OC)c1)N(CCOC)C(=O)CCCCCN1C(=O)NC(c2ccc(-c3ccccc3)cc2)C(C(=O)OCc2ccccc2)=C1C (configuration not stated),100.3,0,0,0,-,-,65.8,0
COc1cc(C(=O)OCC(=O)c2ccccc2)cc2c1OCCO2,0,0,-,0,-,-,-,-
COc1cc(/C=N/NC(=O)c2ccc(O)cc2)ccc1OCC(=O)N1CC(C)OC(C)C1 (configuration not stated),0,0,0,0,0,0,-,-
COc1ccccc1N1C(=O)C(Cl)=C(Nc2ccccc2O)C1=O,-,-,0,-,0,0,-,-
CCc1nc(Nc2ccc(O)cc2)c2oc3ccccc3c2n1,51,0,0,0,0,0,0,-
Cc1ccc2oc(C(=O)NCc3ccc4c(c3)OCO4)c(C)c2c1,0,0,0,0,0,0,-,-
Cc1cc(C)n(-c2nc(NCCCN(C)C)c3c4c(sc3n2)CCCC4)n1,54,0,0,0,0,0,0,-
CC(=O)Nc1ccc(NC(=O)C(C)OC(=O)C23CC4CC(CC(Cl)(C4)C2)C3)cc1 (configuration not stated),0,0,-,0,-,-,-,-
CCOC(=O)/C=C/C(=O)Nc1ccc(S(=O)(=O)Nc2c(C)cc(C)cc2C)cc1,50,0,0,0,0,0,0,-
Cn1c(=O)c2c(SCC(=O)Nc3ccccc3F)nc(C3CC3)nc2n(C)c1=O,79,0,0,0,0,0,0,-
COc1ccc(C(=O)Nc2ccccc2C(=O)N(Cc2ccco2)C(C(N)=O)C(C)C)cc1 (configuration not stated),66,0,0,0,0,0,0,-
N/C(=N\OC(=O)C12CC3CC(CC(C3)C1)C2)c1ccccc1,54,0,0,0,0,0,0,-
CCN1C(=O)c2cccc3c(S(=O)(=O)Nc4nc(C)cs4)ccc1c23,73,0,0,0,0,0,0,-
COc1cc(-c2nc3n(n2)C(c2ccncc2)C2=C(CCCC2=O)N3)cc(OC)c1OC (configuration not stated),0,0,0,0,0,0,-,-
COc1ccc(-c2noc(-c3ccc(Cl)cc3)n2)cc1,0,0,0,0,0,0,-,-
